Data published in ChEMBL document CHEMBL1145937, “Optimization of the pharmacophore model for 5-HT7R antagonism. Design and synthesis of new naphtholactam and naphthosultam derivatives” (J Med Chem, 2003).

molecular target: T1, 5-hydroxytryptamine receptor 7 (Homo sapiens, UniProt P34969); assay: Binding affinity towards cloned human 5-hydroxytryptamine 7 receptor was determined in HEK293 cells using [3H]5-CT as radioligand; assay type: cell-based
T1 sequence (P34969 whole entry): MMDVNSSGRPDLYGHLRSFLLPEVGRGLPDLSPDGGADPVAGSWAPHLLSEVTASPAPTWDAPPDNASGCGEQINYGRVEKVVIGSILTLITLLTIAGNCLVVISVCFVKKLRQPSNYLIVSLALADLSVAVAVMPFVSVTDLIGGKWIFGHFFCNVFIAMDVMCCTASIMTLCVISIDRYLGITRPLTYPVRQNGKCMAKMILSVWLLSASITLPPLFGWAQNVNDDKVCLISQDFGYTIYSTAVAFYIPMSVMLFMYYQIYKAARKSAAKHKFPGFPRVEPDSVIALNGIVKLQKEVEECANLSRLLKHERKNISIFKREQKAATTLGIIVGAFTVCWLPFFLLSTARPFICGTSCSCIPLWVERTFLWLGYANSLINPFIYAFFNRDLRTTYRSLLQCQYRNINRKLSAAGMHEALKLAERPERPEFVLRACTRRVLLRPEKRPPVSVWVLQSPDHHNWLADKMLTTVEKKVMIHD

**Q.** Which Ki does the source give for C[C@H]1CCCN(CC[C@@H](C)N(C)S(=O)(=O)c2cccc3ccccc23)C1 here?
**A.** Its Ki is 631 nM.

**Q.** For CC1CCN(CC[C@@H]2CCCCN2S(=O)(=O)c2cccc3ccccc23)CC1, which Ki is on record?
**A.** The Ki was 15.8 nM.

**Q.** With COc1cccc(S(=O)(=O)N2CCC[C@H]2CCN2CCC(C)CC2)c1 as the molecule, how does the Ki read?
**A.** Its Ki is 10 nM.

**Q.** CC1CCN(CC[C@@H]2CCCN2S(=O)(=O)c2ccc(Cl)c(Cl)c2)CC1 was tested. Which Ki did it give?
**A.** The Ki was 3.98 nM.

**Q.** For C[C@H]1CCCN(CC[C@H](C)N(C)S(=O)(=O)c2cccc3ccccc23)C1, which Ki is on record?
**A.** Its Ki is 100000 nM.

**Q.** How did the Ki turn out when CC1CCN(CC[C@@H](C)N(C)S(=O)(=O)c2cccc3ccccc23)CC1 was run?
**A.** Its Ki is 31.6 nM.

**Q.** For CC1CCN(CC[C@@H]2CCCN2S(=O)(=O)c2cccc(Br)c2)CC1, which Ki is on record?
**A.** Its Ki is 2 nM.

**Q.** With C[C@@H]1CCCN(CC[C@H](C)N(C)S(=O)(=O)c2cccc3ccccc23)C1 as the molecule, how does the Ki read?
**A.** Its Ki is 1580 nM.

**Q.** Which Ki does the source give for CC1CCN(CC[C@@H]2CCCN2S(=O)(=O)c2cccc3ccccc23)CC1 here?
**A.** Its Ki is 10 nM.

molecular target: T1, 5-hydroxytryptamine receptor 7; assay: Binding affinity towards human recombinant 5-hydroxytryptamine 7 receptor was determined using [3H]5-CT as radioligand

**Q.** Which Ki does the source give for O=C1Nc2cccc3c2C1(CCCCN1CCN(C2CCCCC2)CC1)CCC3 (stereo not drawn) here?
**A.** Its Ki is 100000 nM.

molecular target: T1, 5-hydroxytryptamine receptor 7; assay: Non-selective inhibitory activity was determined against 5-hydroxytryptamine 7 receptor

**Q.** CC(C)(C)[C@@]1(O)CCN2C[C@@H]3c4ccccc4CCc4cccc(c43)[C@H]2C1 was tested. Which Ki did it give?
**A.** Its Ki is 63.1 nM.

**Q.** Which Ki does the source give for CCN(CC)C(=O)[C@@H]1C=C2c3cccc4[nH]c(Br)c(c34)C[C@H]2N(C)C1 here?
**A.** The Ki was 10 nM.

**Q.** With CCC(CO)NC(=O)[C@@H]1C=C2c3cccc4c3c(cn4C)C[C@H]2N(C)C1 (single isomer, unassigned) [METHYSERGIDE] as the molecule, how does the Ki read?
**A.** Its Ki is 12.6 nM.

**Q.** Which Ki does the source give for CN1CCC(=C2c3ccccc3C=Cc3ccccc32)CC1 [CYPROHEPTADINE] here?
**A.** The Ki was 50.1 nM.

**Q.** With CN1C[C@@H](NS(=O)(=O)N(C)C)C[C@@H]2c3cccc4c3c(cn4C)C[C@H]21 [MESULERGINE] as the molecule, how does the Ki read?
**A.** Its Ki is 7.94 nM.

**Q.** How did the Ki turn out when Cc1nc2sccn2c(=O)c1CCN1CCC(=C(c2ccc(F)cc2)c2ccc(F)cc2)CC1 [RITANSERIN] was run?
**A.** Its Ki is 15.8 nM.

molecular target: T2, 5-hydroxytryptamine receptor 7 (Rattus norvegicus, UniProt P32305); assay: Binding affinity towards 5-hydroxytryptamine receptor 7 on rat hypothalamus membranes using [3H]5-CT as radioligand.; assay type: tissue-based, Membrane
How it was run: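 Rat hypothalamus homogenized in ice-cold 50 mM Tris-HCl pH 7.4, spun at 48 000g, washed and preincubated at 37 °C for 10 min. Membranes were resuspended in Tris buffer with 4 mM CaCl2, 1 mg/mL ascorbic acid, 0.01 mM pargyline and 3 μM pindolol, then incubated 120 min at 23 °C with 0.5 nM [3H]-5-CT. Nonspecific binding was set by 10 μM 5-HT. GF/C filtration, scintillation counting. Ki from IC50 via Cheng–Prusoff; 2–4 assays in triplicate.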

T2 sequence (P32305 whole entry): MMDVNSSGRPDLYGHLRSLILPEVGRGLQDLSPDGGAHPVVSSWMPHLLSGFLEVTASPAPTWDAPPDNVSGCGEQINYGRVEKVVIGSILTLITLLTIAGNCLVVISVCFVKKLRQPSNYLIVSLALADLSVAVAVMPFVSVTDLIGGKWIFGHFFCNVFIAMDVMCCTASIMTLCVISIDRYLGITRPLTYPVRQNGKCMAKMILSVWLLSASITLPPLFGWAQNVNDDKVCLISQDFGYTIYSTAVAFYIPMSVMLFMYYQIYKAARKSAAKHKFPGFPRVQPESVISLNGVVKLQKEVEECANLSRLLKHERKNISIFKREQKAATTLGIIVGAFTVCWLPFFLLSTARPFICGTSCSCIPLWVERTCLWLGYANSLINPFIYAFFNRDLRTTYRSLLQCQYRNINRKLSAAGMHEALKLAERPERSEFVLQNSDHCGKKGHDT

**Q.** How did the Ki turn out when CN1CCN(CCCCN2c3cccc4cccc(c34)S2(=O)=O)CC1 was run?
**A.** Its Ki is over 10000 nM.

**Q.** CC1CCN(CCCCCN2c3cccc4cccc(c34)S2(=O)=O)CC1 was tested. Which Ki did it give?
**A.** The Ki was over 10000 nM.

**Q.** For CC1CCN(CCCCN2c3cccc4cccc(c34)S2(=O)=O)CC1, which Ki is on record?
**A.** The Ki was over 10000 nM.

**Q.** How did the Ki turn out when O=C1c2cccc3cccc(c23)N1CCCCN1CC=C(c2ccccc2)CC1 was run?
**A.** Its Ki is over 1000 nM.

**Q.** CC1CCN(CCCCCCN2c3cccc4cccc(c34)S2(=O)=O)CC1 was tested. Which Ki did it give?
**A.** Its Ki is over 10000 nM.

**Q.** O=C1c2cccc3cccc(c23)N1CCCCCCN1CCN(c2ccccc2)CC1 was tested. Which Ki did it give?
**A.** Its Ki is over 1000 nM.

**Q.** For O=S1(=O)c2cccc3cccc(c23)N1CCCCCCN1CCN(c2ccccc2)CC1, which Ki is on record?
**A.** The Ki was over 1000 nM.

**Q.** For O=C1c2cccc3cccc(c23)N1CN1CCN(c2ccccc2)CC1, which Ki is on record?
**A.** The Ki was over 10000 nM.

**Q.** How did the Ki turn out when O=C1c2cccc3cccc(c23)N1CCCCCN1CCN(C2CCCCC2)CC1 was run?
**A.** Its Ki is over 10000 nM.

**Q.** COc1ccccc1N1CCN(CN2C(=O)c3cccc4cccc2c34)CC1 was tested. Which Ki did it give?
**A.** The Ki was over 10000 nM.

**Q.** COc1ccccc1N1CCN(CCCCCCN2C(=O)c3cccc4cccc2c34)CC1 was tested. Which Ki did it give?
**A.** Its Ki is over 1000 nM.

**Q.** Which Ki does the source give for O=C1c2cccc3cccc(c23)N1CCCCN1CCN(c2ccccc2)CC1 here?
**A.** Its Ki is 631 nM.

**Q.** With O=C1c2cccc3cccc(c23)N1CCCCN1CCN(C2CCCCC2)CC1 as the molecule, how does the Ki read?
**A.** The Ki was over 10000 nM.

**Q.** O=C1c2cccc3cccc(c23)N1CCCCN1CCCCC1 was tested. Which Ki did it give?
**A.** The Ki was over 10000 nM.

**Q.** For CN1CCN(CCCCN2C(=O)c3cccc4cccc2c34)CC1, which Ki is on record?
**A.** The Ki was over 10000 nM.

**Q.** Which Ki does the source give for O=S1(=O)c2cccc3cccc(c23)N1CCCCN1CCCCC1 here?
**A.** Its Ki is over 10000 nM.

**Q.** CC1CCN(CCCCN2C(=O)c3cccc4cccc2c34)CC1 was tested. Which Ki did it give?
**A.** Its Ki is over 1000 nM.

**Q.** O=S1(=O)c2cccc3cccc(c23)N1CCCCN1CCN(c2ccccc2)CC1 was tested. Which Ki did it give?
**A.** The Ki was 1000 nM.

**Q.** For COc1ccccc1N1CCN(CCCN2C(=O)c3cccc4cccc2c34)CC1, which Ki is on record?
**A.** Its Ki is 398 nM.

**Q.** Which Ki does the source give for Cn1ccnc1SCCCCN1C(=O)c2cccc3cccc1c23 here?
**A.** The Ki was over 10000 nM.

**Q.** For O=C1c2cccc3cccc(c23)N1CCCCN1CCC(c2ccccc2)CC1, which Ki is on record?
**A.** Its Ki is over 1000 nM.

**Q.** How did the Ki turn out when O=C1c2cccc3cccc(c23)N1CCCN1CCN(c2ccccc2)CC1 was run?
**A.** Its Ki is over 10000 nM.

**Q.** For O=C1c2cccc3cccc(c23)N1CCCCN1CCC(C2CCCCC2)CC1, which Ki is on record?
**A.** Its Ki is over 1000 nM.

**Q.** Which Ki does the source give for O=S1(=O)c2cccc3cccc(c23)N1CCCCCN1CCC(C2CCCCC2)CC1 here?
**A.** Its Ki is over 10000 nM.

**Q.** For O=C1c2cccc3cccc(c23)N1CCCCCN1CC=C(c2ccccc2)CC1, which Ki is on record?
**A.** The Ki was over 1000 nM.

**Q.** For CC(C)C1CCN(CCCCCN2C(=O)c3cccc4cccc2c34)CC1, which Ki is on record?
**A.** The Ki was over 1000 nM.

**Q.** Which Ki does the source give for O=C1Nc2cccc3c2C1(CCCCN1CC=C(c2ccccc2)CC1)CCC3 (stereo not drawn) here?
**A.** The Ki was 50.1 nM.

**Q.** How did the Ki turn out when CC1CCN(CCC2CCCN2S(=O)(=O)c2cccc(O)c2)CC1 (single isomer, unassigned) was run?
**A.** The Ki was 31.6 nM.

**Q.** Which Ki does the source give for Cc1cccc(S(=O)(=O)N(C)[C@H](C)CCN2CCC(C)CC2)c1 [SB-258719] here?
**A.** The Ki was 79.4 nM.

molecular target: T2, 5-hydroxytryptamine receptor 7; assay: Binding affinity towards cloned rat 5-hydroxytryptamine 7 receptor was determined using [3H]5-HT as radioligand

**Q.** With Cc1cccc(O)c1-c1cccc2c1-c1cccc3c1[C@@H](C2)N(C)CC3 as the molecule, how does the Ki read?
**A.** The Ki was 25.1 nM.

**Q.** Which Ki does the source give for Cc1cccc(C#N)c1-c1cccc2c1-c1cccc3c1[C@@H](C2)N(C)CC3 here?
**A.** Its Ki is 3.98 nM.

**Q.** How did the Ki turn out when COc1cccc(OC)c1-c1cccc2c1-c1cccc3c1[C@@H](C2)N(C)CC3 was run?
**A.** The Ki was 12.6 nM.
